Activity calls are given as the source filed them. The calls are words filed in the database; no cut-off is given here.
Key:
Urease = Urease (Canavalia ensiformis, UniProt P07374); experiment: Inhibition of jack bean urease assessed as ammonia production after 30 mins by indophenol method
How it was run: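 Indophenol (Weatherburn) ammonia read-out. Enzyme (5 U/mL) and test compound in buffer of 100 mM urea, 1 mM EDTA, 10 mM K2HPO4 and 10 mM […] at pH 8.2, incubated 30 min at 37 °C. Phenol and alkali reagents (NaOH, 0.1% active chloride NaOCl) then added; absorbance read by microplate reader. Run in triplicate; thiourea and acetohydroxamic acid as reference inhibitors.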

Aspergillus flavus = experiment: Antifungal activity against Aspergillus flavus after 24 to 48 hrs by agar well diffusion method; type: functional
How it was run: (§1)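 Agar well diffusion: 20 mL inoculum added to molten potato dextrose agar and pour-plated, with 6 mm wells cut by cork borer after setting. Inhibition zone measured in mm and scored from + (<1 mm) to ++++ (>6 mm). 2% DMSO in screen medium was the negative control; fluconazole and terbinafine were separate positive controls.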

Aspergillus niger = experiment: Antifungal activity against Aspergillus niger after 24 to 48 hrs by agar well diffusion method; type: functional; how it was run: as §1
[1] = test system: Radical scavenging activity; experiment: Antioxidant activity assessed as DPPH free radical scavenging activity at 1 mM after 30 mins; type: functional
Saccharomyces cerevisiae = experiment: Antifungal activity against Saccharomyces cerevisiae after 24 to 48 hrs by agar well diffusion method; type: functional; how it was run: as §1
Candida tropicalis = experiment: Antifungal activity against Candida tropicalis after 24 to 48 hrs by agar well diffusion method; type: functional; how it was run: as §1
[2] = test system: Radical scavenging activity; experiment: Antioxidant activity assessed as DPPH free radical scavenging activity after 30 mins; type: functional

Sequence of Urease (P07374 whole entry): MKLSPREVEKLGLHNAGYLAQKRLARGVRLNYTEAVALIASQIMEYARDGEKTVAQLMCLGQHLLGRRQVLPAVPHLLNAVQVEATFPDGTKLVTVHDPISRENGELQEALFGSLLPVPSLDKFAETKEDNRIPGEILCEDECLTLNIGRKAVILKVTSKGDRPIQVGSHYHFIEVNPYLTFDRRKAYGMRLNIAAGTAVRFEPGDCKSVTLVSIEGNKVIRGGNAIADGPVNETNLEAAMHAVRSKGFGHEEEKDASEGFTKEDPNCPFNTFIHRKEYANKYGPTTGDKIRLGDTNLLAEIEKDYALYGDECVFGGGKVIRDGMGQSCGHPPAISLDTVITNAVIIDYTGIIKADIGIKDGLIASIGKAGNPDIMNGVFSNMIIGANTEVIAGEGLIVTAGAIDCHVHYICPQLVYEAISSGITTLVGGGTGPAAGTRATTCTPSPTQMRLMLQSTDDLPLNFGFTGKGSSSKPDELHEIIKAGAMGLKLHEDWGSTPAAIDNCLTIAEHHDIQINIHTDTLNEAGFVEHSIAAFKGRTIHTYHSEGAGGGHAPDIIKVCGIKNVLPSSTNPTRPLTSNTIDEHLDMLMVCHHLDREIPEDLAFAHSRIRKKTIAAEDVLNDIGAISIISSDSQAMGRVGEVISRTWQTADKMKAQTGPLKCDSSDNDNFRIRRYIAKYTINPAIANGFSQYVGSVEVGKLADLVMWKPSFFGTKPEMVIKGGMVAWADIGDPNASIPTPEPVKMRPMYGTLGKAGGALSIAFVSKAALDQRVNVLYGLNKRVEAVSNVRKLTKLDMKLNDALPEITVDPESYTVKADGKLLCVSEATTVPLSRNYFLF

Structure (SMILES)	IC50 (Urease) [µM]	inhibition zone (IZ) (Aspergillus flavus)	inhibition zone (IZ) (Aspergillus niger)	inhibition [1] [%]	inhibition zone (IZ) (Saccharomyces cerevisiae)	inhibition zone (IZ) (Candida tropicalis)	IC50 [2] [µM]
O=C(NC(=S)Nc1ccccc1C(F)(F)F)c1ccccc1	38.2	3 mm	1 mm	38	1 mm	3 mm	–
O=C(NC(=S)NC1CCCCC1)c1ccccc1	53.2	<1 mm	<1 mm	28	<1 mm	<1 mm	–
O=C(NC(=S)Nc1ccc(Cl)cc1)c1ccccc1	35.3	1 mm	1 mm	–	1 mm	1 mm	265
Cc1cc(C)c(NC(=S)NC(=O)c2ccccc2)c(C)c1	8.11	1 mm	<1 mm	24	<1 mm	1 mm	–
O=C(NC(=S)Nc1ccc(Cl)cc1Cl)c1ccccc1	13.2	1 mm	3 mm	–	3 mm	1 mm	240
O=C(NC(=S)NCc1ccccc1Cl)c1ccccc1	35.3	<1 mm	<1 mm	36	<1 mm	<1 mm	–
O=C(NC(=S)Nc1ccccc1Cl)c1ccccc1	41.2	<1 mm	<1 mm	26	<1 mm	<1 mm	–
O=C(NC(=S)Nc1ncccn1)c1ccccc1	8.21	inactive	<1 mm	–	<1 mm	inactive	276
COc1cccc(NC(=S)NC(=O)c2ccccc2)c1	12.8	3 mm	3 mm	–	3 mm	3 mm	805
O=C(NC(=S)Nc1cccc(Cl)c1Cl)c1ccccc1	32.2	<1 mm	<1 mm	–	<1 mm	<1 mm	29.5
O=C(NC(=S)Nc1ccc(F)cc1)c1ccccc1	41.2	3 mm	3 mm	31	3 mm	3 mm	–
Cc1ccc(NC(=S)NC(=O)c2ccccc2)cc1	6.23	1 mm	1 mm	–	1 mm	1 mm	23.3
CCCCc1ccc(NC(=S)NC(=O)c2ccccc2)cc1	47.2	<1 mm	<1 mm	–	<1 mm	<1 mm	676
O=C(NC(=S)Nc1ccc(C(F)(F)F)cc1)c1ccccc1	12.2	3 mm	3 mm	–	3 mm	3 mm	114
O=C(NC(=S)Nc1c(Cl)cccc1Cl)c1ccccc1	4.27	1 mm	1 mm	29	1 mm	1 mm	–
OC(Cn1cncn1)(Cn1cncn1)c1ccc(F)cc1F [FLUCONAZOLE]	–	3 mm	3 mm	–	3 mm	3 mm	–
CN(C/C=C/C#CC(C)(C)C)Cc1cccc2ccccc12 [TERBINAFINE]	–	3 mm	3 mm	–	3 mm	3 mm	–
CCCOC(=O)c1cc(O)c(O)c(O)c1 [PROPYL GALLATE]	–	–	–	–	–	–	40.8
Cc1cccc(NC(=S)NC(=O)c2ccccc2)c1C	3.17	<1 mm	<1 mm	27	<1 mm	<1 mm	–
O=C(NC(=S)Nc1ccc(Cl)c(Cl)c1)c1ccccc1	5.51	<1 mm	<1 mm	–	<1 mm	<1 mm	70
O=C(NC(=S)Nc1cc(Cl)ccc1Cl)c1ccccc1	4.54	<1 mm	<1 mm	–	<1 mm	<1 mm	30.7
COc1ccc(O)c(C(C)(C)C)c1.COc1ccc(O)cc1C(C)(C)C [BUTYLATED HYDROXYANISOLE]	–	–	–	–	–	–	28.2
O=C(NC(=S)Nc1cc(Cl)cc(Cl)c1)c1ccccc1	18.4	<1 mm	<1 mm	–	<1 mm	<1 mm	27
O=C(NC(=S)Nc1cccc(Cl)c1)c1ccccc1	27.3	<1 mm	<1 mm	21	<1 mm	<1 mm	–
NC(N)=S [THIOUREA]	22.3	–	–	–	–	–	–
O=C(NC(=S)Nc1ccccc1)c1ccccc1 [N-(PHENYLCARBAMOTHIOYL)BENZAMIDE]	14.1	inactive	inactive	–	inactive	inactive	769
O=C(NC(=S)Nc1c(Cl)c(Cl)cc(Cl)c1Cl)c1ccccc1	74.9	3 mm	3 mm	31	3 mm	3 mm	–
O=C(NC(=S)Nc1cccc(C(F)(F)F)c1)c1ccccc1	39.6	1 mm	3 mm	34	3 mm	1 mm	–
O=C(NC(=S)NCc1ccccc1)c1ccccc1	27.4	inactive	inactive	22	inactive	inactive	–
O=C(NC(=S)Nc1cccc(F)c1)c1ccccc1	3.52	<1 mm	1 mm	38	1 mm	<1 mm	–

Source: ChEMBL document CHEMBL3085707, “Solution-phase microwave assisted parallel synthesis of N,N'-disubstituted thioureas derived from benzoic acid: biological evaluation and molecular docking studies” (Eur J Med Chem, 2013)
